Results from different studies.
Lines come from different studies, so protocols differ.
JAK1 JH2: Tyrosine-protein kinase JAK1, JH2 (JAK1, Homo sapiens, UniProt P23458)
JAK1 JH1: Tyrosine-protein kinase JAK1, JH1 (JAK1, Homo sapiens, UniProt P23458)
JAK1: Tyrosine-protein kinase JAK1 (JAK1, Homo sapiens, UniProt P23458)

CCC(=N\O)/C(C)=C/c1ccc(F)cc1 has a remaining binding of 88% (JAK1 JH2; cell-free assay, competition with immobilised ligand; 1 µM).
Cc1cnc(Nc2ccc(C(=O)N3CCC(N4CCCC4)CC3)cc2)nc1-c1cc2ccccc2s1 gave a remaining binding of 0% (JAK1 JH2; binding, competition with immobilised ligand; 1 µM).
Nc1ncc2c(n1)-c1c([nH]c3ccc(C#CC4CC4)cc13)CCCC2 gave a remaining binding of 100% (JAK1 JH1; binding, competition with immobilised ligand; 1 µM).
The remaining binding of CO[C@H]1CC[C@H](CNc2ccc(S(=O)(=O)NC(=O)c3ccc(N4CCN(CC5=C(c6ccc(Cl)cc6)CC(C)(C)CC5)CC4)cc3Oc3cnc4[nH]ccc4c3)cc2[N+](=O)[O-])CC1 is reported as 100% (JAK1 JH2; cell-free assay, competition with immobilised ligand; 1 µM).
The remaining binding of c1cncc(-c2cccc(Nc3nccc(NC4CCCCC4)n3)c2)c1 is reported as 0.2% (JAK1 JH2; binding, competition with immobilised ligand; 10 µM).
The remaining binding of Cc1nc(C2CCN(C(=O)c3ccc(OC(F)(F)F)cc3N)CC2)c2ncc(N3CCN(C)CC3)cc2n1 is reported as 95% (JAK1 JH1; cell-free assay, competition with immobilised ligand; 1 µM).
With FC(F)(F)Oc1cccc(-c2cnc3ccc(-c4ccncc4)nn23)c1 the remaining binding was 100% (JAK1 JH1; cell-free assay, competition with immobilised ligand; 5 µM).
The remaining binding of CN1CCN(c2ccc(Nc3nccc(-c4ccccc4)n3)cc2C(F)(F)F)CC1 is reported as 0.45% (JAK1; binding; 10 µM).
CCN1CCN(Cc2ccc(C(=O)Nc3ccc(C)c(Oc4ccc5c(c4)CC(=O)N5)c3)cc2C(F)(F)F)CC1 gave a remaining binding of 76% (JAK1 JH1; binding, competition with immobilised ligand; 1 µM).
CS(=O)(=O)N1CCCC(NC(=O)[C@H](CCC2CCCCC2)NC(=O)c2ccc(CNC(=O)c3cnc4ccccn34)cc2)C1 (stereo partly drawn) gave a remaining binding of 100% (JAK1 JH2; cell-free assay, competition with immobilised ligand; 0.1 µM).
The remaining binding of CN(C)c1nccc(-c2cnn3ncccc23)n1 is reported as 69% (JAK1 JH1; cell-free assay, competition with immobilised ligand; 1 µM).
CNC(=O)[C@@H]1CC[C@@H](n2c(-c3ccc4cnccc4c3)nc3ccc(C(=O)NCc4cccc(C(N)=O)c4)cc32)C1 has a remaining binding of 60% (JAK1 JH2; binding, competition with immobilised ligand; 1 µM).
O=C(O)[C@@H]1[C@@H](Cn2nnc3ccccc3c2=O)CC[C@H]1C(=O)c1ccc(OCCC2CCOCC2)cc1 gave a remaining binding of 100% (JAK1 JH2; cell-free assay, competition with immobilised ligand; 1 µM).
The remaining binding of O=C(c1ccc(Nc2ncc(Cl)c(-c3ccc(Cl)s3)n2)cc1)N1CCC(N2CCCC2)CC1 is reported as 3.9% (JAK1 JH2; binding, competition with immobilised ligand; 1 µM).
For F[C@@H]1CCN(c2nccc(-c3cnn4ncccc34)n2)C1, the remaining binding was 100% (JAK1; binding; 1 µM).
COc1ncc2cc3ccccc3nc2c1C#N gave a remaining binding of 93% (JAK1 JH1; cell-free assay, competition with immobilised ligand; 5 µM).
COc1ccnn2ncc(-c3ccnc(N(C)C)n3)c12 gave a remaining binding of 74% (JAK1; binding; 1 µM).
O=C(NCC1CCOCC1)c1n[nH]cc1NC(=O)c1c(F)cccc1F has a remaining binding of 100% (JAK1 JH1; binding, competition with immobilised ligand; 1 µM).
CN(C(=O)c1ccccc1)c1cc(N(C)c2ccc3c(c2)CCc2ccc(C(=O)NCCN4CCOCC4)cc2C3=O)ccc1F gave a remaining binding of 88% (JAK1 JH2; cell-free assay, competition with immobilised ligand; 1 µM).
O=C(NCCCN1CCOCC1)c1ccc(Nc2nccc(-c3cc4ccccc4s3)n2)cc1 gave a remaining binding of 41% (JAK1 JH2; binding, competition with immobilised ligand; 1 µM).
CN(C)c1nccc(-c2cnc3ncccn23)n1 has a remaining binding of 94% (JAK1 JH1; cell-free assay, competition with immobilised ligand; 1 µM).
O=C(Nc1c[nH]nc1C(=O)NC1CCNCC1)c1cc(F)cc(F)c1 has a remaining binding of 88% (JAK1 JH1; binding, competition with immobilised ligand; 1 µM).
The remaining binding of O=C(c1ccc(Nc2ncc(Cl)c(-c3cc4ccccc4s3)n2)cc1)N1CCC(N2CCCC2)CC1 is reported as 0.9% (JAK1 JH2; binding, competition with immobilised ligand; 1 µM).
With NS(=O)(=O)c1cc(NC(=O)C2(c3ccccc3Cl)CC2)ccc1Oc1cccc(Cl)c1 the remaining binding was 76% (JAK1 JH2; cell-free assay, competition with immobilised ligand; 1 µM).
For C[C@H]1CCN(c2nccc(-c3cnn4ncccc34)n2)C1, the remaining binding was 62% (JAK1; binding; 1 µM).
O=C(NCCCN1CCOCC1)c1ccc(Nc2ncc(Cl)c(-c3ccc(Cl)s3)n2)cc1 has a remaining binding of 4.6% (JAK1 JH1; binding, competition with immobilised ligand; 1 µM).
COc1cnc(Nc2cccc(S(N)(=O)=O)c2)nc1N1CCN(c2ccccc2)C(=O)C1 has a remaining binding of 44% (JAK1 JH2; binding, competition with immobilised ligand; 1 µM).
CN(C)c1ncc(F)c(-c2cnn3ncccc23)n1 gave a remaining binding of 100% (JAK1 JH1; cell-free assay, competition with immobilised ligand; 1 µM).
The remaining binding of COc1cnc(Nc2cccc(S(N)(=O)=O)c2)nc1N1CCN(c2ccccc2)CC1 is reported as 48% (JAK1 JH1; binding, competition with immobilised ligand; 1 µM).
The remaining binding of c1cnn2ncc(-c3ccnc(N4CCC45COC5)n3)c2c1 is reported as 67% (JAK1; binding; 1 µM).
With Nc1cnc(N2CCc3cc(S(=O)(=O)Nc4c(F)cc(Cl)cc4F)cc(N4CCCC4=O)c32)nc1 the remaining binding was 100% (JAK1 JH1; cell-free assay, competition with immobilised ligand; 1 µM).
For N[C@@H]1CCN(c2nccc(-c3cnn4ncccc34)n2)C1, the remaining binding was 100% (JAK1 JH1; cell-free assay, competition with immobilised ligand; 1 µM).
The remaining binding of O=C(c1ccc(Nc2nccc(-c3cc4ccccc4s3)n2)cc1)N1CCC(N2CCCC2)CC1 is reported as 82% (JAK1 JH1; binding, competition with immobilised ligand; 1 µM).
